Test results published in ChEMBL document CHEMBL2176909, “Kaurenoic acid from Sphagneticola trilobata Inhibits Inflammatory Pain: effect on cytokine production and activation of the NO-cyclic GMP-protein kinase G-ATP-sensitive potassium channel signaling pathway” (J Nat Prod, 2012).
Calls of active or inactive are those of the source.

What was measured:
Mus musculus [1] = assay: Antihyperalgesic activity in carrageenan-induced mechanical hyperalgesia Swiss mouse model assessed as paw withdrawal latency at 5 mg/kg, ip administered 40 mins prior to challenge by electronic pressure-meter test; format: functional, organism-based; set-up: dose 5 mg/kg
Method in brief: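 Male Swiss mice dosed po (1–10 mg/kg, 2% DMSO in saline) 30 min before intraplantar carrageenin (100 μg/paw). Control indomethacin 5 mg/kg ip given 40 min before. Electronic pressure-meter readings at 1, 3 and 5 h, mean of three. Δ withdrawal threshold (g) is the post-stimulus reading minus zero-time. n = 5.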

Mus musculus [2] = assay: Antinociceptive activity in Swiss mouse assessed as inhibition of PBQ-induced writhing at 5 mg/kg, ip administered 30 mins prior to PBQ challenge; format: functional, organism-based; set-up: dose 5 mg/kg
Mus musculus [3] = assay: Antinociceptive activity in Swiss mouse assessed as inhibition of acetic acid-induced writhing at 5 mg/kg, ip administered 30 mins prior to acetic acid challenge; format: functional, organism-based; set-up: dose 5 mg/kg
Mus musculus [4] = assay: Gastrointestinal toxicity in Swiss mouse assessed as increase in stomach MPO activity at 2.5 mg/kg, po for 7 days measured over 7 days relative to vehicle-treated control; format: organism-based; set-up: dose 2.5 mg/kg, route oral; conditions: in vivo, 168 h
Method in brief: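 Mice dosed po daily for 7 days: vehicle (2% DMSO/saline or Tris/HCl pH 8.0), 10 mg/kg, or indomethacin 2.5 mg/kg. Stomach is homogenized in 50 mM phosphate buffer pH 6.0 with 0.5% HTAB. Supernatant is reacted with o-dianisidine/H2O2 and read at 450 nm. Results expressed as neutrophils ×10^4/mg tissue from a neutrophil standard curve. n = 8.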

Mus musculus [5] = assay: Hepatotoxicity in Swiss mouse assessed as change in plasma AST level at 2.5 mg/kg, po for 7 days measured over 7 days relative to vehicle-treated control; format: toxicity, organism-based; set-up: dose 2.5 mg/kg, route oral; conditions: in vivo, 168 h
Method in brief: (§1)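 Mice dosed po daily for 7 days: vehicle (2% DMSO/saline or Tris/HCl pH 8.0), 10 mg/kg, or indomethacin 2.5 mg/kg. Heparinized blood is drawn under terminal anesthesia, and plasma AST and ALT are measured with a diagnostic kit. n = 8.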

Mus musculus [6] = assay: Hepatotoxicity in Swiss mouse assessed as change in plasma ALT level at 2.5 mg/kg, po for 7 days measured over 7 days relative to vehicle-treated control; format: toxicity, organism-based; set-up: dose 2.5 mg/kg, route oral; conditions: in vivo, 168 h; method in brief: as §1

COc1ccc2c(c1)c(CC(=O)O)c(C)n2C(=O)c1ccc(Cl)cc1 [INDOMETHACIN]
Activity (Mus musculus [1]): Active
inhibition (Mus musculus [2]): Active
inhibition (Mus musculus [3]): Active
Activity (Mus musculus [4]): Toxic
Activity (Mus musculus [5]): Toxic
Activity (Mus musculus [6]): Toxic
